Assay results published in ChEMBL document CHEMBL1133404, “Synthesis and biological activities of NB-506 analogues modified at the glucose group” (Bioorg Med Chem Lett, 2000).

Experiments:
MKN-45 [1] = test: Tested for cytotoxic activity against human stomach cancer cells (MKN-45); type: functional, cell-based
How it was run: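 The human stomach cancer MKN-45 cell line was used. Cytotoxicity was read out by a colorimetric tetrazolium–formazan assay and by sulforhodamine B dye staining.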

MKN-45 [2] = test: Ratio of compound toxicity to that of anticancer activity against human stomach cancer cells MKN-45 in mice; type: functional
How it was run: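 MKN-45 human stomach cancer cells were implanted subcutaneously in a side flank of nude mice. Dosing began once tumors reached 0.2 cm³ or larger and was given intravenously five times per week for 2 weeks. GID75 is the approximate dose giving 75% tumor growth inhibition. LD10 is the approximate 10% lethal dose on the same schedule. Safety margin is LD10/GID75.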

P388 [3] = test: The compound was tested for the cytotoxic activity against murine leukemia cells (P388); type: functional, cell-based; conditions: Mus musculus
How it was run: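 The murine leukemia P388 cell line was used. Cytotoxicity was read out by a colorimetric tetrazolium–formazan assay.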

P388 [4] = test: Compound was tested for the effect on the formation of protein-DNA complex in P388 cells investigated by the K+/SDS method; type: functional, Mus musculus
How it was run: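 Formation of topoisomerase–DNA (protein–DNA) complexes was measured in murine leukemia P388 cells by K+/SDS precipitation. Activity was reported as EC200.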

Protein kinase C (PKC) = test: Inhibitory effect on protein kinase C using histone II-As as substrate; type: protein assay
Mus sp. = species: Mus sp.; test: Tested for toxicity in mice; type: organism-based; conditions: in vivo
How it was run: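 Nude mice bearing subcutaneous MKN-45 human stomach cancer flank xenografts; dosing intravenous five times/week for 2 weeks, starting once tumors reached 0.2 cm³ or larger. Toxicity expressed as LD₁₀, the approximate dose lethal to 10% of animals on this schedule.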

DNA topoisomerase II = DNA topoisomerase II (Homo sapiens, UniProt P11388+Q02880); test: Tested for inhibitory effect on topoisomerase-2 mediated DNA cleavage using super coiled pBR322 plasmid DNA; type: functional
DNA topoisomerase 1 = molecular target: T1, DNA topoisomerase 1 (Homo sapiens, UniProt P11387); test: Inhibitory effect on topoisomerase-1 mediated DNA cleavage using supercoiled pBR322 plasmid DNA; type: functional
T1 sequence (P11387 whole entry): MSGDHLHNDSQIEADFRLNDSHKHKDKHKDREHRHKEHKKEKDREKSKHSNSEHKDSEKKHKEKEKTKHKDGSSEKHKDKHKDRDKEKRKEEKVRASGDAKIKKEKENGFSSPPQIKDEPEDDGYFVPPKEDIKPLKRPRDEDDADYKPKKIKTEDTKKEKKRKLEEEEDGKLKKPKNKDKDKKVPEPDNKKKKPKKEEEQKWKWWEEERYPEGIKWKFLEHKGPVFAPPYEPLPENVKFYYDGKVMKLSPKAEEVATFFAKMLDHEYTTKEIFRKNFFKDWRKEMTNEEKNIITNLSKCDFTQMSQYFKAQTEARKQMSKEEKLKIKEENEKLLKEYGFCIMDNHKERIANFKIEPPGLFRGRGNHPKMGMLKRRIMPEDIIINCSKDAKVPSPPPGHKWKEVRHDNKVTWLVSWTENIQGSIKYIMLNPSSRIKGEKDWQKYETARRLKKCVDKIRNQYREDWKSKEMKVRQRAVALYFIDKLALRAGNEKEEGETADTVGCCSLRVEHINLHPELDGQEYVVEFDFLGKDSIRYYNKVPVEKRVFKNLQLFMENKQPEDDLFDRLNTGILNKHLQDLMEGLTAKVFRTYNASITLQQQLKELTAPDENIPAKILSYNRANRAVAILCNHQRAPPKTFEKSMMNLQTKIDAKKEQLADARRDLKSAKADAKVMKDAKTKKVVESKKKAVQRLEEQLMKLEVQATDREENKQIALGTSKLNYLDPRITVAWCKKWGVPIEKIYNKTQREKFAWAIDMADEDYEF

MKN-45 [5] = test: Inhibitory activity against human stomach cancer cells MKN-45 in nude mice after intravenous dose

| Compound | IC50 (MKN-45 [1]) [nM] | Saftey margin (MKN-45 [2]) | IC50 (P388 [3]) [nM] | EC200 (P388 [4]) [nM] | IC50 (Protein kinase C (PKC)) [nM] | LD10 (Mus sp.) [mg m**-2] | EC50 (DNA topoisomerase II) [nM] | EC50 (DNA topoisomerase 1) [nM] | GID75 (MKN-45 [5]) [mg m**-2] |
| --- | --- | --- | --- | --- | --- | --- | --- | --- | --- |
| O=C1c2c(c3c4ccc(O)cc4n([C@H]4O[C@H](CO)[C@@H](O)[C@H](O)[C@H]4O)c3c3[nH]c4cc(O)ccc4c23)C(=O)N1NC(CO)CO | 8.5 | 1.5 | 19 | 450 | 23000 | 170 | > 50000 | 300 | 110 |
| C[C@H]1O[C@@H](n2c3cc(O)ccc3c3c4c(c5c6ccc(O)cc6[nH]c5c32)C(=O)N(NC(CO)CO)C4=O)[C@H](O)[C@@H](O)[C@@H]1O | 38 |  | 3 | 6500 | 60000 |  | > 50000 | 140 |  |
| O=C1c2c(c3c4ccc(O)cc4n([C@@H]4O[C@H](CO)[C@@H](O)[C@H](O)[C@H]4O)c3c3[nH]c4cc(O)ccc4c23)C(=O)N1NC(CO)CO [EDOTECARIN] | 4.8 | >36 | 1.5 | 100 | 200000 | > 1600 | > 50000 | 51 | 45 |
| O=C1c2c(c3c4ccc(O)cc4n([C@@H]4O[C@@H](C(O)CO)[C@@H](O)[C@H]4O)c3c3[nH]c4cc(O)ccc4c23)C(=O)N1NC(CO)CO (some centres undefined) | 29 |  | 14 | 1700 | > 200000 |  | > 50000 | 20 |  |
| O=C1c2c(c3c4ccc(O)cc4n([C@@H]4O[C@H](CO)[C@@H](O)[C@@H](O)[C@H]4O)c3c3[nH]c4cc(O)ccc4c23)C(=O)N1NC(CO)CO | 33 | 2.3 | 13 | 160 | 17000 | 990 | > 50000 | 26 | 440 |
| O=C1c2c(c3c4ccc(O)cc4n([C@@H]4OC[C@@H](O)[C@H](O)[C@H]4O)c3c3[nH]c4cc(O)ccc4c23)C(=O)N1NC(CO)CO | 50 |  | 3.8 | 300 | > 200000 |  | > 50000 | 100 |  |
| O=C1c2c(c3c4ccc(O)cc4n([C@H]4O[C@H](CO)[C@@H](O)[C@H]4O)c3c3[nH]c4cc(O)ccc4c23)C(=O)N1NC(CO)CO | 130 | 1.9 | 19 | 450 | 21000 | 1000 | > 50000 | 30 | 540 |
| O=C1c2c(c3c4ccc(O)cc4n([C@@H]4C[C@@H](O)[C@H](O)[C@@H](CO)O4)c3c3[nH]c4cc(O)ccc4c23)C(=O)N1NC(CO)CO | 33 |  | 16 | 1200 | 150000 |  | > 50000 | 130 |  |
| O=C1c2c(c3c4ccc(O)cc4n([C@@H]4O[C@H](CO)[C@H](O)[C@H]4O)c3c3[nH]c4cc(O)ccc4c23)C(=O)N1NC(CO)CO | 6 | 1.4 | 0.96 | 60 | > 200000 | 420 | > 50000 | 17 | 300 |
| O=C1c2c(c3c4ccc(O)cc4n([C@H]4C[C@@H](O)[C@H](O)[C@@H](CO)O4)c3c3[nH]c4cc(O)ccc4c23)C(=O)N1NC(CO)CO | 42 |  | 5.6 | 3000 | 130000 |  | > 50000 | 240 |  |
| O=C1c2c(c3c4ccc(O)cc4n([C@H]4O[C@H](CO)[C@@H](O)[C@@H]4O)c3c3[nH]c4cc(O)ccc4c23)C(=O)N1NC(CO)CO | 43 |  | 8.5 | 2600 | > 200000 |  | > 50000 | 100 |  |
| O=C1c2c(c3c4ccc(O)cc4n([C@@H]4O[C@H](CO)[C@@H](O)[C@H](O)[C@@H]4O)c3c3[nH]c4cc(O)ccc4c23)C(=O)N1NC(CO)CO | 63 |  | 36 | >10000 | 20000 |  | > 50000 | 230 |  |
| O=C1c2c(c3c4ccc(O)cc4n([C@@H]4OC[C@@H](O)[C@H]4O)c3c3[nH]c4cc(O)ccc4c23)C(=O)N1NC(CO)CO | 37 |  | 2.4 |  | 12000 |  |  | 40 |  |
| O=C1c2c(c3c4ccc(O)cc4n([C@H]4O[C@H](CO)[C@H](O)[C@H]4O)c3c3[nH]c4cc(O)ccc4c23)C(=O)N1NC(CO)CO | 68 |  | 12 | 400 | > 200000 |  | > 50000 | 17 |  |
| O=C1c2c(c3c4ccc(O)cc4n([C@@H]4O[C@H](CO)[C@@H](O[C@H]5O[C@H](CO)[C@@H](O)[C@H](O)[C@H]5O)[C@H](O)[C@H]4O)c3c3[nH]c4cc(O)ccc4c23)C(=O)N1NC(CO)CO | 73 |  | 3.5 | >10000 | > 200000 |  | > 50000 | > 3000 |  |
| O=C1c2c(c3c4ccc(O)cc4n([C@@H]4O[C@H](CO)[C@H](O)[C@H](O)[C@H]4O)c3c3[nH]c4cc(O)ccc4c23)C(=O)N1NC(CO)CO | 9.3 |  | 7.1 | >10000 | > 200000 |  |  | 140 |  |
| O=C1c2c(c3c4ccc(O)cc4n([C@H]4O[C@H](CO)[C@@H](O)[C@@H](O)[C@H]4O)c3c3[nH]c4cc(O)ccc4c23)C(=O)N1NC(CO)CO | 20 |  | 18 | 1600 | 72000 |  |  | 26 |  |
| O=C1c2c(c3c4ccc(O)cc4n([C@@H]4O[C@H](C(O)CO)[C@@H](O)[C@H]4O)c3c3[nH]c4cc(O)ccc4c23)C(=O)N1NC(CO)CO (some centres undefined) | 70 | 1.4 | 17 | 2000 | > 200000 | 370 | > 50000 | 42 | 260 |
| O=C1c2c(c3c4ccc(O)cc4n([C@H]4C[C@H](O)[C@@H](CO)O4)c3c3[nH]c4cc(O)ccc4c23)C(=O)N1NC(CO)CO | 45 |  | 4.4 | 170 | 3000 |  | > 50000 | 25 |  |
| O=C1c2c(c3c4ccc(O)cc4n([C@H]4O[C@H](CO)[C@@H](O)[C@H](O)[C@@H]4O)c3c3[nH]c4cc(O)ccc4c23)C(=O)N1NC(CO)CO | 23 |  | 15 | 930 | 50000 |  | > 50000 | 80 |  |
| O=C1c2c(c3c4ccc(O)cc4n([C@@H]4O[C@H](CO)[C@@H](O)[C@@H]4O)c3c3[nH]c4cc(O)ccc4c23)C(=O)N1NC(CO)CO | 93 |  | 5.3 | 430 | 120000 |  | > 50000 | 32 |  |
| O=C1c2c(c3c4ccc(O)cc4n([C@@H]4O[C@H](CO)[C@@H](O)[C@H]4O)c3c3[nH]c4cc(O)ccc4c23)C(=O)N1NC(CO)CO | 50 | 2 | 1.8 | 32 | 20000 | 570 | > 50000 | 8 | 290 |
